Laboratory results reported in ChEMBL document CHEMBL1137359, “Potent and orally bioavailable 8-bicyclo[2.2.2]octylxanthines as adenosine A1 receptor antagonists” (J Med Chem, 2006).
Converted amounts (≈) assume the structure as drawn.

Experiments:
[1] = target: T1, Adenosine receptor A2a (Homo sapiens, UniProt P29274); experiment: Displacement of [125I]ZM-241385 from human adenosine A2A receptor expressed in HEK cells; format: cell-based, HEK293
Outline: (§1)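 Membranes from stably transfected CHO-K1 (hA1) or HEK (hA2A, hA2B, hA3) cells, 2 h at room temperature in 50 mM HEPES pH 7.4, 1 mM EDTA, 5 mM MgCl2, 1 U/mL adenosine deaminase. 5% DMSO final except hA3. Full curves 10^-11–10^-5 M, seven concentrations, four determinations each. Filtration, γ-counting, Ki derived.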

[2] = target: T2, Adenosine receptor A1 (Homo sapiens, UniProt P30542); experiment: Displacement of [125I]ABA from human adenosine A1 receptor expressed in CHOK1 cells; format: cell-based, CHO-K1; outline: as §1
T2 sequence (P30542 whole entry): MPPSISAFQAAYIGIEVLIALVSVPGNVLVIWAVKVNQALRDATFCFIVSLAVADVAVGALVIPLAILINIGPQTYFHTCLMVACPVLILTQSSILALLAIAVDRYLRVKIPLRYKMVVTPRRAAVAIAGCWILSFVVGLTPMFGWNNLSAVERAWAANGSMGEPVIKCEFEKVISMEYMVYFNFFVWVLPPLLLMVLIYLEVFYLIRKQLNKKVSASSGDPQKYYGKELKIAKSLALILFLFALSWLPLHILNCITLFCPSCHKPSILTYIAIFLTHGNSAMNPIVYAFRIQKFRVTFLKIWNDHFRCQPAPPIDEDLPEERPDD

[3] = target: T3, Adenosine receptor A1 (Homo sapiens) (UniProt P30542); experiment: Displacement of [125I]ABA from human adenosine A1 receptor expressed in CHOK1 cells relative to control; format: cell-based; parameters: concentration or dose not given beside the values; conditions: CHO-K1
T3 sequence (whole entry): T2 sequence (P30542 whole entry)
Outline: (§2)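 Single-point screen at 1 µM antagonist, run in duplicate, on transfected-cell membranes: CHO-K1 (hA1), HEK (hA2A, hA2B, hA3). 2 h at room temperature in 50 mM HEPES pH 7.4, 1 mM EDTA, 5 mM MgCl2, 1 U/mL adenosine deaminase; 5% DMSO except hA3. Nonspecific binding with 50 µM XAC, or 10 µM BW-1433 for hA3. Result is % radioligand bound relative to control.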

[4] = target: T4, Adenosine receptor A2b (Homo sapiens) (UniProt P29275); experiment: Displacement of [125I]3-(4-aminobenzyl)-8-phenyloxyacetate-1-propyl-xanthine from human adenosine A2B receptor expressed in HEK cells relative to control; format: cell-based; parameters: concentration or dose not given beside the values; conditions: HEK293; outline: as §2
T4 sequence (whole entry): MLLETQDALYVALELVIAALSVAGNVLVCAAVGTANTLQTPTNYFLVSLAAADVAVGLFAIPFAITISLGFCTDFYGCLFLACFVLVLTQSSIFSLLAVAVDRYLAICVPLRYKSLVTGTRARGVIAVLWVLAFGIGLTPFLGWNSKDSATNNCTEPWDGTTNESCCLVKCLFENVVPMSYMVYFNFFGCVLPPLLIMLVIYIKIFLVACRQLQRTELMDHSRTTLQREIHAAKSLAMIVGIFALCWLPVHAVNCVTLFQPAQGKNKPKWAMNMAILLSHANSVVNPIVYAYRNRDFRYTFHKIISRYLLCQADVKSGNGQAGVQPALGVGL

[5] = target: T5, Adenosine receptor A3 (Homo sapiens) (UniProt P0DMS8); experiment: Displacement of [125I]ABA from human adenosine A3 receptor expressed in HEK cells relative to control; format: cell-based; parameters: concentration or dose not given beside the values; conditions: HEK293; outline: as §2
T5 sequence (whole entry): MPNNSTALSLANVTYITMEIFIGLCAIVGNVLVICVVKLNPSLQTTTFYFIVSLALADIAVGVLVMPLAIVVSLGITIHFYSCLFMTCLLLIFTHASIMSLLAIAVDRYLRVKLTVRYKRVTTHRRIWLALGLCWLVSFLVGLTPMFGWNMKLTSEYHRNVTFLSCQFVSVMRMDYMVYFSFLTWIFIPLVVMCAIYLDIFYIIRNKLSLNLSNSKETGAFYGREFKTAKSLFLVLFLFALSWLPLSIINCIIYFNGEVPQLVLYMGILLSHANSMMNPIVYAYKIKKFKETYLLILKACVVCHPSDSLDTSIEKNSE

[6] = target: T1, Adenosine receptor A2a; experiment: Displacement of [125I]ZM-241385 from human adenosine A2A receptor expressed in HEK cells relative to control; format: cell-based; parameters: concentration or dose not given beside the values; conditions: HEK293; outline: as §2
[7] = target: Adenosine receptors; A1 & A2a (Homo sapiens) (UniProt P30542+P29274); experiment: Selectivity for human adenosine A1 receptor over human adenosine A2A receptor; format: protein assay
[8] = target: T6, Adenosine receptor A1 (Rattus norvegicus, UniProt P25099); experiment: Displacement of [3H]CPX from rat brain cortex adenosine A1 receptor
T6 sequence (P25099 whole entry): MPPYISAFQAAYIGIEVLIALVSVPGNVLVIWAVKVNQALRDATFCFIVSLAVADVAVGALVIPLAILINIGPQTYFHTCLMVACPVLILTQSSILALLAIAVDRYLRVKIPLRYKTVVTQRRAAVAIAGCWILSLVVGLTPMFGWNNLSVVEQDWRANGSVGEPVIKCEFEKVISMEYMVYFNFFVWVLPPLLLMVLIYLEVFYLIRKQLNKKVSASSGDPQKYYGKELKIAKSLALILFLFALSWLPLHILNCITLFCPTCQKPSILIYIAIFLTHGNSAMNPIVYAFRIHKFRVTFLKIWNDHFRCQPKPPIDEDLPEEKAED
Outline: (§3)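 Crude membranes (10-20 µg protein) from rat brain cortex (A1, 2 nM 3H-CPX) or striatum (A2A, 0.5-1.2 nM 3H-ZM241385) incubated 90 min at room temperature in 50 mM Tris-HCl pH 7.4 with 2 U/mL adenosine deaminase. Stopped with ice-cold buffer, then vacuum filtration and scintillation counting. Ki from concentration-response displacement.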

[9] = target: Adenosine receptor A2a (Rattus norvegicus, UniProt P30543); experiment: Displacement of [3H]ZM-241385 from rat brain striatum adenosine A2A receptor; outline: as §3
[10] = target: T7, Adenosine receptor A2b (Homo sapiens, UniProt P29275); experiment: Displacement of [125I]3-(4-aminobenzyl)-8-phenyloxyacetate-1-propyl-xanthine from human adenosine A2B receptor expressed in HEK cells; format: cell-based, HEK293; outline: as §1
T7 sequence (P29275 whole entry): T4 sequence (whole entry)

[11] = Aqueous solubility of the compound; format: physicochemical; conditions: water
Outline: (§4)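 Solubility of each compound measured in sterile water for injection, 0.9% saline, 5% dextrose in water, ethanol and octanol; values in mg/mL from duplicate determinations per solvent, individual values varying <5%.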

[12] = Solubility in ethanol; format: physicochemical; outline: as §4
[13] = Solubility in 5% dextrose in water; format: physicochemical; outline: as §4
[14] = Solubility in octanol; format: physicochemical; outline: as §4
[15] = Solubility in 0.9% saline; format: physicochemical; outline: as §4
[16] = target: T8, Adenosine receptor A3 (Homo sapiens, UniProt P0DMS8); experiment: Displacement of [125I]ABA from human adenosine A3 receptor expressed in HEK cells; format: cell-based, HEK293
T8 sequence (P0DMS8 whole entry): T5 sequence (whole entry)
Outline: as §1, with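 “hA3. Radioligands: 0.3 nM (hA1) or 0.6 nM (hA3) 125I-ABA, 0.7 nM 125I-ZM241385, 0.5 nM A2B ligand.” for “hA3.”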

T1 sequence (P29274 whole entry): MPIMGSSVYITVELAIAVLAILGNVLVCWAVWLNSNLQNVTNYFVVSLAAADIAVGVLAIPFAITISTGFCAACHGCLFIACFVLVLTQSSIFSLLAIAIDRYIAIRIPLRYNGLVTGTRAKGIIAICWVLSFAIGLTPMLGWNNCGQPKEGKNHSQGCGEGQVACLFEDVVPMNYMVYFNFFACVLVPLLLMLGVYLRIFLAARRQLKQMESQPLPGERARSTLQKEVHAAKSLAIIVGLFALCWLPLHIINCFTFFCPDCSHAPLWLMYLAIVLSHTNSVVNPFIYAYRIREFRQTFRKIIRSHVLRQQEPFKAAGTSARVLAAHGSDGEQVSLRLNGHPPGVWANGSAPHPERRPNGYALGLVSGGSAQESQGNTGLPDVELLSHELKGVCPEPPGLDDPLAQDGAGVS
Sequence of Adenosine receptor A2a (Rattus norvegicus, UniProt P30543) (P30543 whole entry): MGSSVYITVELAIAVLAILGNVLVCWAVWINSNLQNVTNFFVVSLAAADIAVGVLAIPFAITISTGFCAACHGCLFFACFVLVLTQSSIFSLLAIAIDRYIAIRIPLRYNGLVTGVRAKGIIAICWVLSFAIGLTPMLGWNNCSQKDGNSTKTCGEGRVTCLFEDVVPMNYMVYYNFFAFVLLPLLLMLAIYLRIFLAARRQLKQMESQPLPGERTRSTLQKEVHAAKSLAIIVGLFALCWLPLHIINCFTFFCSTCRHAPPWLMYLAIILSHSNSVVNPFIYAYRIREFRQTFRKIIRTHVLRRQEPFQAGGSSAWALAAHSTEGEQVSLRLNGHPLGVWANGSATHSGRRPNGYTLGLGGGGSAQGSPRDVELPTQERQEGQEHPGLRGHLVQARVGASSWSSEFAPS
Sequence of Adenosine receptors; A1 & A2a (Homo sapiens) (P29274 whole entry, looked up, one chain of several): as the sequence (P29274 whole entry) above

CCCn1c(=O)c2[nH]c([C@H]3CC[C@H](CO)CC3)nc2n(CCC)c1=O
Ki [1]: 313 nM
Ki [2]: 41 nM

CCCn1c(=O)c2nc([C@H]3CC[C@H](C(=O)N4CCOCC4)CC3)[nH]c2n(CCC)c1=O
Activity [3]: 60%
Activity [4]: 48%
Activity [5]: 88%
Activity [6]: 99%

CCCn1c(=O)c2nc([C@H]3CC[C@H](C(=O)O)CC3)[nH]c2n(CCC)c1=O
Activity [3]: 31%
Activity [4]: 69%
Activity [5]: 88%
Activity [6]: 75%

CCCn1c(=O)c2nc([C@]34CC[C@](C(=O)N5CCC(C(=O)O)CC5)(CC3)CC4)[nH]c2n(CCC)c1=O
Ki [1]: 7820 nM
Ki [2]: 96 nM
Ratio Ki [7]: 81
Activity [4]: 41%
Activity [5]: 100%

CCCn1c(=O)c2nc([C@H]3CC[C@H](NC(C)=O)CC3)[nH]c2n(CCC)c1=O
Activity [3]: 45%
Activity [4]: 38%
Activity [5]: 100%
Activity [6]: 92%

CCCn1c(=O)c2nc([C@]34CC[C@](C(=O)NCC(=O)O)(CC3)CC4)[nH]c2n(CCC)c1=O
Ki [1]: 7880 nM
Ki [2]: 49 nM
Ratio Ki [7]: 161
Activity [4]: 53%
Activity [5]: 70%

CCCn1c(=O)c2nc([C@H]3CC[C@H](COCc4ccccc4)CC3)[nH]c2n(CCC)c1=O
Ki [1]: 2720 nM
Ki [2]: 171 nM
Ratio Ki [7]: 16
Activity [4]: 28%
Activity [5]: 95%

CCCCC[C@]12CC[C@](c3nc4c(=O)n(CCC)c(=O)n(CCC)c4[nH]3)(CC1)CC2
Activity [3]: 25%
Activity [4]: 100%
Activity [5]: 100%
Activity [6]: 79%

CCCn1c(=O)c2nc([C@]34CC[C@](CC(=O)O)(CC3)CC4)[nH]c2n(CCC)c1=O
Ki [8]: 22.5 nM
Ki [9]: 8960 nM

CCCn1c(=O)c2nc([C@]34CC[C@](C(=O)NCCN(C)C)(CC3)CC4)[nH]c2n(CCC)c1=O
Ki [1]: 132 nM
Ki [2]: 6 nM
Ratio Ki [7]: 22
Activity [4]: 3%
Activity [5]: 79%

CCCn1c(=O)c2[nH]c([C@H]3CC[C@H](NC(=O)OCc4ccccc4)CC3)nc2n(CCC)c1=O
Ki [1]: 2960 nM
Ki [2]: 109 nM

CCCn1c(=O)c2nc([C@]34CC[C@](C=O)(CC3)CC4)[nH]c2n(CCC)c1=O
Ki [1]: 799 nM
Ki [2]: 15 nM
Ratio Ki [7]: 53
Activity [4]: 14%
Activity [5]: 76%

CCCn1c(=O)c2nc([C@]34CC[C@](C(=O)N(C)CC(=O)OC)(CC3)CC4)[nH]c2n(CCC)c1=O
Ki [1]: > 10000 nM
Ki [2]: 112 nM
Ratio Ki [7]: > 89
Activity [5]: 88%
Ki [10]: 296 nM

CCCn1c(=O)c2nc([C@H]3CC[C@@H](NC(C)=O)CC3)[nH]c2n(CCC)c1=O
Activity [3]: 60%
Activity [4]: 46%
Activity [5]: 100%
Activity [6]: 63%

CCCn1c(=O)c2nc([C@H]3CC[C@H](NC(=O)OCc4ccccc4)CC3)[nH]c2n(CCC)c1=O
Ratio Ki [7]: 27
Activity [4]: 24%
Activity [5]: 86%

CCCn1c(=O)c2nc(C3CCC(NC(=O)OCc4ccccc4)CC3)[nH]c2n(CCC)c1=O (mixture of isomers)
Activity [3]: 23%
Activity [4]: 30%
Activity [5]: 100%
Activity [6]: 69%

CCCn1c(=O)c2nc([C@H]3CC[C@H](C(=O)N(CC)CC)CC3)[nH]c2n(CCC)c1=O
Activity [3]: 46%
Activity [4]: 39%
Activity [5]: 100%
Activity [6]: 70%

CCCn1c(=O)c2nc([C@H]3CC[C@H](CO)CC3)[nH]c2n(CCC)c1=O
Ratio Ki [7]: 8
Activity [4]: 18%
Activity [5]: 77%

CCCn1c(=O)c2nc([C@]34CC[C@](CO)(CC3)CC4)[nH]c2n(CCC)c1=O
Ki [1]: 414 nM
Ki [2]: 16 nM
Ratio Ki [7]: 26
Activity [4]: 27%
Activity [5]: 73%

CCCn1c(=O)c2[nH]c([C@H]3CC4C[C@@H]3[C@H]3O[C@@H]43)nc2n(CCC)c1=O
Ki [8]: 0.7 nM
Ki [2]: 12 nM
solubility [11]: 460 µg/mL (≈ 1340 µM)
solubility [12]: 85300 µg/mL (≈ 248000 µM)
solubility [13]: 250 µg/mL (≈ 726 µM)
solubility [14]: 4600 µg/mL (≈ 13400 µM)
solubility [15]: 430 µg/mL (≈ 1250 µM)
Ki [9]: 1250 nM
Ki [16]: 4810 nM

CCCn1c(=O)c2nc([C@]34CC[C@](/C=C/C(=O)O)(CC3)CC4)[nH]c2n(CCC)c1=O
Ki [1]: 3330 nM
Ki [2]: 9.6 nM
Ratio Ki [7]: 333
Activity [5]: 100%
Ki [10]: 100 nM

CCCn1c(=O)c2nc([C@]34CC[C@](C(=O)NCC(=O)OC)(CC3)CC4)[nH]c2n(CCC)c1=O
Ki [1]: 681 nM
Ki [2]: 8 nM
Ratio Ki [7]: 85
Ki [10]: 207 nM
Ki [16]: 6700 nM

CCCn1c(=O)c2nc([C@]34CC[C@](C(=O)OC)(CC3)CC4)[nH]c2n(CCC)c1=O
Ratio Ki [7]: 101
Activity [4]: 19%
Activity [5]: 44%

CCCn1c(=O)c2nc([C@]34CC[C@](C(=O)NCCC(=O)OC)(CC3)CC4)[nH]c2n(CCC)c1=O
Ki [1]: 1400 nM
Ki [2]: 22 nM
Ratio Ki [7]: 63
Ki [10]: 505 nM
Ki [16]: > 10000 nM

CCCCNC(=O)[C@H]1CC[C@H](c2nc3c(=O)n(CCC)c(=O)n(CCC)c3[nH]2)CC1
Ki [1]: 2260 nM
Ki [2]: 46 nM
Ratio Ki [7]: 49
Activity [4]: 11%
Activity [5]: 93%

CCCn1c(=O)c2[nH]c([C@]34CC[C@](C(=O)OC)(CC3)CC4)nc2n(CCC)c1=O
Ki [1]: 912 nM
Ki [2]: 9 nM

CCCn1c(=O)c2nc([C@H]3CC[C@H](C(=O)NCCN(C)C)CC3)[nH]c2n(CCC)c1=O
Ki [1]: 168 nM
Ki [2]: 12 nM
Ratio Ki [7]: 14
Activity [4]: 16%
Activity [5]: 91%
